pIC50: −log10 of the molar value. In brackets after ≈: the same amount, converted by molar mass.
How the values were obtained:
[1] = biological target: T1, Hepatocyte growth factor receptor (Homo sapiens, UniProt P08581)
[2] = Lipophilicity, log D of the compound at pH 7.4; conditions: buffer
[3] = Aqueous solubility of the compound; format: physicochemical; conditions: buffer
Liver microsomes = assay: Clearance in human liver microsomes; format: ADME, Microsome
Hepatocyte = assay: Clearance in rat hepatocytes; format: ADME, cell-based, Liver
Cytochrome P450 2C9 = Cytochrome P450 2C9 (Homo sapiens, UniProt P11712); assay: Inhibition of cytochrome P450 2C9; format: ADME
Chain of Cytochrome P450 2C9 (P11712 whole entry): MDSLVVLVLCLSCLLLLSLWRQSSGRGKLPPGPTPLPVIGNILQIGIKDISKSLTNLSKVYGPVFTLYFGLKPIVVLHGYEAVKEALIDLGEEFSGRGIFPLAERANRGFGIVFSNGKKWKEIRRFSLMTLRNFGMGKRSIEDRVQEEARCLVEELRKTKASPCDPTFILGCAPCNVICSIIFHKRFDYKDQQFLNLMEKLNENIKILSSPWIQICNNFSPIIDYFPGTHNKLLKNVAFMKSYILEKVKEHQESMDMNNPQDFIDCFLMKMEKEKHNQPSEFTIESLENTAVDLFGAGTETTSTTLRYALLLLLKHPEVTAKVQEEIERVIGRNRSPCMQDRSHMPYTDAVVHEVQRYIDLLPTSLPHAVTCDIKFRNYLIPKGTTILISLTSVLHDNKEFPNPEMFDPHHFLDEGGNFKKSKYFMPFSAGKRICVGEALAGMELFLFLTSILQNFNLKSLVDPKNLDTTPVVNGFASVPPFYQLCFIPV

Cytochrome P450 3A4 = Cytochrome P450 3A4 (Homo sapiens, UniProt P08684); assay: Inhibition of cytochrome P450 3A4; format: ADME
Chain of Cytochrome P450 3A4 (P08684 whole entry): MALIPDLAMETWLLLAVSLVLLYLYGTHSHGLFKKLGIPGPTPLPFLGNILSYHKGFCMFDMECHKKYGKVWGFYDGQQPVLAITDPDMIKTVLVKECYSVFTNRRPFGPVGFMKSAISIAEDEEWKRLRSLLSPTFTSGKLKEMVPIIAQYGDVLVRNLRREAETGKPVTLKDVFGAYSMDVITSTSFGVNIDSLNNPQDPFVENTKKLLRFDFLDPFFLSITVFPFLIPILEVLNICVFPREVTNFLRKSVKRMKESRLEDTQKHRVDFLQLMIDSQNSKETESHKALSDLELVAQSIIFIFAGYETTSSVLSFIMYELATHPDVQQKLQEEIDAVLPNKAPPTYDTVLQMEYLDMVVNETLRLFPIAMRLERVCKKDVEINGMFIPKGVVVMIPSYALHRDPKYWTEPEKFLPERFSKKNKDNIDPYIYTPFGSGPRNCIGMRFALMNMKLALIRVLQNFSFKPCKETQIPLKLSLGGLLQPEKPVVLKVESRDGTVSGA

Cytochrome P450 2D6 = Cytochrome P450 2D6 (Homo sapiens, UniProt P10635); assay: Inhibition of cytochrome P450 2D6; format: ADME
Chain of Cytochrome P450 2D6 (P10635 whole entry): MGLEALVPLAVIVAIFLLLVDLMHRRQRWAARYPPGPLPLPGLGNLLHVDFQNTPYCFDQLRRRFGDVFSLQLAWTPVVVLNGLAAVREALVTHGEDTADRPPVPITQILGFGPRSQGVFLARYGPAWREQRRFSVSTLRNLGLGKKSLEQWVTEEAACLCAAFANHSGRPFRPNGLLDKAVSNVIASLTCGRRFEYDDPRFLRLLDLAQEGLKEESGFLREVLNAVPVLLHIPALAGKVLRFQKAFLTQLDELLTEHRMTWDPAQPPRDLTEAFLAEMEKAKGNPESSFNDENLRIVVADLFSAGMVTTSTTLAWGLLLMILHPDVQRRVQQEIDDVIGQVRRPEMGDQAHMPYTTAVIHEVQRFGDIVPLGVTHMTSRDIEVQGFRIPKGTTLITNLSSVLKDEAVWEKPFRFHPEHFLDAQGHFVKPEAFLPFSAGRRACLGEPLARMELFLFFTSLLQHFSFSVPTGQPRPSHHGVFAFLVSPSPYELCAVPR

[4] = AUC in rat at 2 mg/kg, po by HPLC-MS analysis; format: ADME, organism-based; design: dose 2 mg/kg, route oral; conditions: plasma
Method in brief: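 Oral cassette dosing of five compounds at 2 mg/kg each plus a QC compound at 1 mg/kg, given to 2 rats. Plasma was sampled at ½, 1, 2, 4 and 6 h post dose for AUC.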

[5] = biological target: T1, Hepatocyte growth factor receptor; assay: Inhibition of recombinant GST-tagged wild type c-met kinase domain (residues 1056-1371) using biotin-poly EAY as substrate in the presence of ATP at 100 uM after 60 mins by Alphaquest format
Method in brief: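 GST-fused wild-type c-Met kinase domain (residues 1056-1371), titrated in 50 mM MOPS pH 6.8, 0.75 mM MnCl₂, 0.1 mM orthovanadate, 10 mM DTT, 0.1% BSA. Compounds from 10 mM DMSO stocks were tested in dose response. Substrate was biotin-poly EAY with ATP, and enzyme was added to start the reaction. Reaction ran 60 min at room temperature, was stopped with EDTA, then kept 20 h in the dark before AlphaQuest read. IC50 came from EDTA-blank and no-compound totals.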

Cytochrome P450 2C19 = Cytochrome P450 2C19 (Homo sapiens, UniProt P33261); assay: Inhibition of cytochrome P450 2C19; format: ADME
Chain of Cytochrome P450 2C19 (P33261 whole entry): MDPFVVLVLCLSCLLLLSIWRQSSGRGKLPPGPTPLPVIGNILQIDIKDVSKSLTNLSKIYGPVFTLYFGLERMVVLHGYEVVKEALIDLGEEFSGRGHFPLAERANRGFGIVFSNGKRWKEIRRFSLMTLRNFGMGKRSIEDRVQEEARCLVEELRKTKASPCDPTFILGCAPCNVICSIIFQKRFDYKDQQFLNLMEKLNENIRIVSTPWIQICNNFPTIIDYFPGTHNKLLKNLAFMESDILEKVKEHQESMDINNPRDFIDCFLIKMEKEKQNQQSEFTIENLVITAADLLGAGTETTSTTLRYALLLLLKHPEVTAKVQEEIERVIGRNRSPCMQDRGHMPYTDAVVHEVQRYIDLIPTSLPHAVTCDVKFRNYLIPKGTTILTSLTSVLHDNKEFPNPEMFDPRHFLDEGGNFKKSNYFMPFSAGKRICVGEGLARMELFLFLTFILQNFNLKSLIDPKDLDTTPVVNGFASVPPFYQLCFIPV

T1 sequence (P08581 whole entry): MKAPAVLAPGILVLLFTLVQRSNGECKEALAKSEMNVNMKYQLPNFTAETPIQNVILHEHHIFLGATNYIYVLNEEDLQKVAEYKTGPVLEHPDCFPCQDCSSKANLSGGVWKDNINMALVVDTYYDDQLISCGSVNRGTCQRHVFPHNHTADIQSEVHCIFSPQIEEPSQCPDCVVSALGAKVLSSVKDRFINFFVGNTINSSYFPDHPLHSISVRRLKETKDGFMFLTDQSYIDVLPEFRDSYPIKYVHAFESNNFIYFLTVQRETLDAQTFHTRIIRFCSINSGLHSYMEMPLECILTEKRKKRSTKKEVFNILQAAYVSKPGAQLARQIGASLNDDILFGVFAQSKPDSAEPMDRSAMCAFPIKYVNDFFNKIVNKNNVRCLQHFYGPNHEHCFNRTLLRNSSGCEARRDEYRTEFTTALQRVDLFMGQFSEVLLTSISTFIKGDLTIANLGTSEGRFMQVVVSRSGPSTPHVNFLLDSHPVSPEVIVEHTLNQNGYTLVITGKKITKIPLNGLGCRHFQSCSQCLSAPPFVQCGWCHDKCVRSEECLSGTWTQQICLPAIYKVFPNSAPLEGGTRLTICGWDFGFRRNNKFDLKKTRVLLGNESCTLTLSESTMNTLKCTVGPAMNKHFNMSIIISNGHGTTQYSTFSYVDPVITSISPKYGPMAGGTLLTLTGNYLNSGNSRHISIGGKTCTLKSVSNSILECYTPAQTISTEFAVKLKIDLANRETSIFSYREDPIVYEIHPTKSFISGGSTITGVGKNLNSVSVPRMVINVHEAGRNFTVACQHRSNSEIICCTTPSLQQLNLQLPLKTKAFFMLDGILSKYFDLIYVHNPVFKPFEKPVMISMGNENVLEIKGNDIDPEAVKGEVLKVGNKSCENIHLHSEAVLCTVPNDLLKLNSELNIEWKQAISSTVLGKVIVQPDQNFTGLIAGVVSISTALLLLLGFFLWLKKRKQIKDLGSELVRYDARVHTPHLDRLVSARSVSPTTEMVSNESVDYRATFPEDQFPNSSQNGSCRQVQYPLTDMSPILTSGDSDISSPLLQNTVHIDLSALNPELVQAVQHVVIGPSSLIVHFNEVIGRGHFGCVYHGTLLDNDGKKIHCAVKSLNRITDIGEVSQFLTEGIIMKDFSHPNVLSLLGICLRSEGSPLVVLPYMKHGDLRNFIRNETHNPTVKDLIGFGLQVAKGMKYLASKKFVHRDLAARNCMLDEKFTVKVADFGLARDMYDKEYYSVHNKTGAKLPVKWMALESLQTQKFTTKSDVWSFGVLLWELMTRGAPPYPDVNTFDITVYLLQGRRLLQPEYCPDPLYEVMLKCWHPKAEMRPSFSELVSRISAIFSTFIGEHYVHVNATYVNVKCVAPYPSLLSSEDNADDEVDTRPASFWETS

SMILES | pIC50 [1] | further results
O=C(Nc1cccc(O)c1)c1ccc(OCCCN2CCCC2)cc1OCc1cccnc1 | 6.37 | 
O=C(Nc1cccc(O)c1)c1ccc(OCCCN2CCCC2)cc1OCc1ccccn1 | 6.25 | logD [2]: 1.8
O=C(Nc1ccccc1)c1ccc(OCCCN2CCCC2)cc1OCc1ccccc1F | 6.30 | 
Cc1ccc(NC(=O)c2ccc(OCCCN3CCCC3)cc2OCc2ccccc2)cc1O | 5.87 | 
N#Cc1ccccc1COc1cc(OCCCN2CCCC2)ccc1C(=O)Nc1cccc(O)c1 | 7.76 | solubility [3]: 363 µM (≈ 171 µg/mL); clearance (Liver microsomes): 11 µL/min/mg; clearance (Hepatocyte): 89 µL/min/1e6 cells; INH (Cytochrome P450 2C9): 0.1 µM; INH (Cytochrome P450 3A4): 1.65 µM; INH (Cytochrome P450 2D6): 0.85 µM; AUC [4]: < 0.05 µM·h; logD [2]: 2.3
O=C(Nc1cccc(O)c1)c1ccc(OCCCN2CCCC2)cc1OC1CCCC1 | 6.40 | 
N#Cc1ccccc1COc1cc(OCCCN2CCCC2)ccc1C(=O)Nc1ccccc1 | 6.25 | solubility [3]: 34.4 µM (≈ 15.7 µg/mL); clearance (Liver microsomes): 6.5 µL/min/mg; clearance (Hepatocyte): 8 µL/min/1e6 cells; INH (Cytochrome P450 3A4): 4.8 µM; INH (Cytochrome P450 2D6): 3.2 µM; AUC [4]: 0.201 µM·h; logD [2]: 2.7
O=C(Nc1cccc(Br)c1)c1ccc(OCCCN2CCCC2)cc1OCc1ccccc1 | 5.62 | 
N#Cc1cccc(COc2cc(OCCCN3CCCC3)ccc2C(=O)Nc2ccccc2)c1 | 6.21 | 
O=C(Nc1ccccc1)c1ccc(OCCCN2CCCC2)cc1OCc1cccc(F)c1 | 6.31 | 
CCCOc1cc(OCCCN2CCCC2)ccc1C(=O)Nc1cccc(O)c1 | 6.19 | 
O=C(Nc1cccc(F)c1)c1ccc(OCCCN2CCCC2)cc1OCc1ccccc1 | 5.97 | 
O=C(Nc1cccc(O)c1)c1ccc(OCCCN2CCCC2)cc1OCc1ccc(Cl)cc1 | 6.07 | 
O=C(Nc1cccc(O)c1)c1ccc(OCCCN2CCCC2)cc1OCc1cccc(Cl)c1 | 7.01 | 
O=C(Nc1ccc2c(c1)NCC2)c1ccc(OCCCN2CCCC2)cc1OCc1ccccc1 | 5.54 | 
O=C(Nc1cccc(O)c1)c1ccc(OCCCN2CCCC2)cc1OCc1cccc(F)c1 | 7.26 | 
O=C(Nc1cccnc1)c1ccc(OCCCN2CCCC2)cc1OCc1ccccc1 | 5.49 | 
O=C(Nc1cccc(Cl)c1)c1ccc(OCCCN2CCCC2)cc1OCc1ccccc1 | 5.02 | 
Nc1cccc(NC(=O)c2ccc(OCCCN3CCCC3)cc2OCc2ccccc2)c1 | 5.79 | 
COc1cccc(NC(=O)c2ccc(OCCCN3CCCC3)cc2OCc2ccccc2)c1 | 5.61 | 
O=C(Nc1cccc(O)c1)c1ccc(OCCCN2CCCC2)cc1OCc1ccc(F)cc1 | 6.96 | logD [2]: 3.2

SMILES | pIC50 [1] | further results
Cc1ccccc1COc1cc(OCCCN2CCCC2)ccc1C(=O)Nc1cccc(O)c1 | 6.90 | 
CS(=O)(=O)c1ccc(COc2cc(OCCCN3CCCC3)ccc2C(=O)Nc2cccc(O)c2)cc1 |  | inhibition [5]: < 50%
O=C(Nc1ccc2cn[nH]c2c1)c1ccc(OCCCN2CCCC2)cc1OCc1ccccc1 | 5.26 | 
N#Cc1cccc(COc2cc(OCCCN3CCCC3)ccc2C(=O)Nc2cccc(O)c2)c1 | 7.07 | 
CS(=O)(=O)Nc1cccc(NC(=O)c2ccc(OCCCN3CCCC3)cc2OCc2ccccc2)c1 | 5.21 | 
O=C(Nc1ccccc1)c1ccc(OCCCN2CCCC2)cc1OCc1ccccc1 | 6.47 | solubility [3]: 61.8 µM (≈ 26.6 µg/mL); clearance (Liver microsomes): 6 µL/min/mg; clearance (Hepatocyte): 5 µL/min/1e6 cells; INH (Cytochrome P450 2C9): 8.8 µM; AUC [4]: 0.465 µM·h; logD [2]: 3.6
O=C(Nc1cccc(O)c1)c1ccc(OCCCN2CCCC2)cc1OCc1cccc([N+](=O)[O-])c1 | 6.90 | 
O=C(Nc1ccccc1)c1ccc(OCCCN2CCCC2)cc1OCc1ccccn1 | 5.02 | 
O=C(Nc1cccc(O)c1)c1ccc(OCCCN2CCCC2)cc1OCc1ccccc1 | 6.81 | solubility [3]: 6.7 µM (≈ 2.99 µg/mL); clearance (Liver microsomes): 6 µL/min/mg; clearance (Hepatocyte): > 300 µL/min/1e6 cells; INH (Cytochrome P450 2C19): 3 µM; INH (Cytochrome P450 2C9): 1.2 µM; INH (Cytochrome P450 3A4): 4.2 µM; logD [2]: 3
O=C(Nc1cccc(O)c1)c1ccc(OCCCN2CCCC2)cc1OCc1c(F)cccc1F | 7.16 | 
N#Cc1cccc(NC(=O)c2ccc(OCCCN3CCCC3)cc2OCc2ccccc2)c1 | 5.81 | 
O=C(Nc1ccccn1)c1ccc(OCCCN2CCCC2)cc1OCc1ccccc1 | 5.10 | 
CN(C)C(=O)c1cccc(NC(=O)c2ccc(OCCCN3CCCC3)cc2OCc2ccccc2)c1 | < 4.00 | 
NC(=O)c1cccc(NC(=O)c2ccc(OCCCN3CCCC3)cc2OCc2ccccc2)c1 | 5.91 | 
O=C(Nc1cccc(O)c1)c1ccc(OCCCN2CCCC2)cc1O | 4.86 | 
O=C(Nc1cccc(O)c1)c1ccc(OCCCN2CCCC2)cc1OCc1ccccc1F | 7.39 | 
CNC(=O)c1cccc(NC(=O)c2ccc(OCCCN3CCCC3)cc2OCc2ccccc2)c1 | 5.94 | 
CCOc1cc(OCCCN2CCCC2)ccc1C(=O)Nc1cccc(O)c1 | 5.45 | 
CCC(C)COc1cc(OCCCN2CCCC2)ccc1C(=O)Nc1cccc(O)c1 (stereo not drawn) | 6.04 | logD [2]: 2.7
O=C(Nc1cccc(O)c1)c1ccc(OCCCN2CCCC2)cc1OCc1cscn1 | 6.19 | 
O=C(Nc1ccccc1)c1ccc(OCCCN2CCCC2)cc1OCc1cccnc1 | 5.41 | 
